In test [1] the test system is Pichia kudriavzevii. Briefly: Antifungal activity against Candida krusei Glasgow exponential-phase planktonic cell assessed as cell killing at 5 ug/ml after 24 hrs. Format: functional, organism-based. In a few lines: (§1)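 Planktonic cells grown at 37°C with shaking in YNB/50 mM glucose. Exponential phase was 8 h for C. krusei, C. albicans and C. tropicalis, 11 h for C. parapsilosis and 18 h for C. glabrata; stationary phase was 48 h. Washed cells at ~10^7 cells ml−1 got amphotericin B (5–100 μg ml−1) in MOPS-buffered (pH 7) YNB glucose, 24 h at 37°C. Viable counts by plating. Two experiments in duplicate.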

Test [2] has as its system Candida albicans. In words: Antifungal activity against Candida albicans GDH 2346. The test is classed as functional.
Test [3] deals with Candida albicans. Briefly: Antifungal activity against Candida albicans GDH 2346 Biofilm assessed as resistant isolate at 100 ug/ml after 24 hrs. The test is classed as functional. In a few lines:
(§2)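 Biofilms formed on 0.8 cm PVC discs. Standardized YNB/50 mM glucose-grown cells (OD520 0.8) adhered 1 h at 37°C, then grew 48 h at 37°C. Mature biofilms were exposed 24 h at 37°C to amphotericin B 5–100 μg ml−1 in YNB glucose buffered to pH 7 with 0.165 M MOPS; drug-free controls. Cells were scraped and vortexed off, washed in PBS, then viable counts were made by serial dilution and plating on YNB/200 mM glucose agar. Two independent experiments, each in duplicate.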

Test [4] has as its system Candida albicans. Briefly: Antifungal activity against Candida albicans SC5314 exponential/stationary phase planktonic cell assessed as persisters at 100 ug/ml after 24 hrs. The test is classed as functional, organism-based. In a few lines: as §1
Test [5] has as its system Candida albicans. In words: Antifungal activity against Candida albicans SC5314 biofilm assessed as cell killing at 100 ug/ml after 24 hrs. Format: functional, organism-based. In a few lines: (§3)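 PVC discs (0.8 cm) seeded with washed YNB/50 mM glucose-grown cells (OD520 0.8), adhered 1 h at 37°C, washed, and grown 48 h at 37°C in medium. Biofilms exposed 24 h at 37°C to amphotericin B (5–100 μg ml−1) in YNB glucose buffered to pH 7 with 0.165 M MOPS; drug-free controls. Cells scraped, vortexed, PBS-washed, viable counts on YNB/200 mM glucose agar. Two experiments in duplicate.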

The subject of test [6] is Candida albicans. In words: Antifungal activity against Candida albicans GDH 2346 exponential phase planktonic cell assessed as cell killing at 5 ug/ml after 24 hrs. The test is classed as functional, organism-based. In short, it runs like this: as §1
Test [7] deals with Candida parapsilosis. Briefly: Antifungal activity against Candida parapsilosis AAHB 4479 exponential-phase planktonic cell assessed as cell killing after 24 hrs. The test is classed as functional, organism-based. In short, it runs like this: as §1
For test [8], the system named is Pichia kudriavzevii. Briefly: Antifungal activity against Candida krusei Glasgow stationary-phase planktonic cell assessed as cell killing after 24 hrs. Format: functional, organism-based. In a few lines: as §1
Test [9] deals with Candida albicans. Briefly: Antifungal activity against Candida albicans SC5314 biofilm persisters at 100 ug/ml after 24 hrs. The test is classed as functional, organism-based. In a few lines:
as §3

Test [10] relates to Candida parapsilosis. In words: Antifungal activity against Candida parapsilosis AAHB 4479 stationary-phase planktonic cell assessed as cell killing after 24 hrs. Format: functional, organism-based. In short, it runs like this: as §1
The test system of test [11] is Candida albicans. Briefly: Antifungal activity against Candida albicans GDH 2346 stationary phase planktonic cell assessed as cell killing at 5 ug/ml after 24 hrs. The test is classed as functional, organism-based. In a few lines:
as §1

For test [12], the system named is Nakaseomyces glabratus. Briefly: Antifungal activity against Candida glabrata AAHB 12 exponential-phase planktonic cell assessed as cell killing at 5 ug/ml after 24 hrs. The test is classed as functional, organism-based. In short, it runs like this: as §1
The subject of test [13] is Pichia kudriavzevii. Briefly: Antifungal activity against Candida krusei Glasgow Biofilm assessed as resistant isolates after 24 hrs. The test is classed as functional. In short, it runs like this:
as §2

Test [14] relates to Candida parapsilosis. Briefly: Antifungal activity against Candida parapsilosis AAHB 4479 Biofilm assessed as resistant isolates after 24 hrs. Format: functional. In short, it runs like this: as §2
The test system of test [15] is Candida tropicalis. In words: Antifungal activity against Candida tropicalis AAHB 73 exponential-phase planktonic cell assessed as cell killing at 5 ug/ml after 24 hrs. Format: functional, organism-based. In short, it runs like this:
as §1

In test [16] the test system is Candida albicans. Briefly: Antifungal activity against Candida albicans SC5314 exponential/stationary phase planktonic cell assessed as cell killing at 100 ug/ml after 24 hrs. The test is classed as functional, organism-based. In short, it runs like this:
as §1

For test [17], the system named is Candida tropicalis. In words: Antifungal activity against Candida tropicalis AAHB 73 stationary-phase planktonic cell assessed as cell killing after 24 hrs. Format: functional, organism-based. In short, it runs like this:
as §1

Converted amounts (≈) assume the structure as drawn. The source made the active and inactive calls. The rule behind the calls is not given here.

Turning to `C[C@@H]1[C@H](O)[C@@H](C)/C=C/C=C/C=C/C=C/C=C/C=C/C=C/[C@H](O[C@@H]2O[C@H](C)[C@@H](O)[C@H](N)[C@@H]2O)C[C@@H]2O[C@](O)(C[C@@H](O)C[C@@H](O)[C@H](O)CC[C@@H](O)C[C@@H](O)CC(=O)O[C@H]1C)C[C@H](O)[C@H]2C(=O)O` [AMPHOTERICIN B], the result in test [1], in test [4], in test [5], in test [6], in test [9] and in [11] was Active. Moreover, the outcome in [12], in [15] and in [16] was Active. The MIC (usually the lowest concentration found to suppress growth) in test [2] turned out to be 1.3 µg/mL (≈ 1.41 µM). Moreover, the Activity in test [3] is given as 0.01%; in [13], 0.001%; in [14], 0.07%. Also, the result in test [7], in [8], in test [10] and in test [17] was inactive.

For the origin of these results see ChEMBL document CHEMBL1255324, “Absence of amphotericin B-tolerant persister cells in biofilms of some Candida species” (2008).
